How the values were obtained:
Mus musculus [1] = test: Tested in vivo for their ability to induction of catalepsy in mice; type: functional
Method in brief: (§1)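 Catalepsy induction was tested in male CD-1 mice (20–25 g). Drug was given in 0.5% methyl cellulose vehicle at 0.5–2.0 mL/100 g. ED50 by Litchfield–Wilcoxon.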

Mus musculus [2] = test: Tested in vivo for their ability to antagonize the apomorphine induced stereotypy response in mice; type: functional
Method in brief: (§2)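 Male CD-1 mice (20–25 g) were acclimated ≥30 min in wire-mesh cages. Drug in 0.5% methyl cellulose or vehicle was given po 60 min before sc apomorphine HCl 5 mg/kg in 0.0001 N HCl, N = 6/dose group. Climbing and stereotypy were scored every 5 min for 30 min, starting at 5 min. The six scores were averaged and % antagonism taken versus controls. ED50 by Litchfield–Wilcoxon.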

[3] = target: Serotonin 2 (5-HT2) receptor (Rattus norvegicus, UniProt P30994+P08909+P14842); test: In vitro binding affinity was measured on serotonergic 5-hydroxytryptamine 2 receptor by displacement of [3H]- ketanserin; type: protein assay
Mus musculus [4] = test: In vivo the ability to antagonize the apomorphine induced climbing response in mice after peroral administration; type: functional; details: po; method in brief: as §2
[5] = target: T1, 5-hydroxytryptamine receptor 1A (Rattus norvegicus, UniProt P19327); test: In vitro binding affinity was measured on serotonergic 5-hydroxytryptamine 1A receptor by displacement of [3H]- tetralin
T1 sequence (P19327 whole entry): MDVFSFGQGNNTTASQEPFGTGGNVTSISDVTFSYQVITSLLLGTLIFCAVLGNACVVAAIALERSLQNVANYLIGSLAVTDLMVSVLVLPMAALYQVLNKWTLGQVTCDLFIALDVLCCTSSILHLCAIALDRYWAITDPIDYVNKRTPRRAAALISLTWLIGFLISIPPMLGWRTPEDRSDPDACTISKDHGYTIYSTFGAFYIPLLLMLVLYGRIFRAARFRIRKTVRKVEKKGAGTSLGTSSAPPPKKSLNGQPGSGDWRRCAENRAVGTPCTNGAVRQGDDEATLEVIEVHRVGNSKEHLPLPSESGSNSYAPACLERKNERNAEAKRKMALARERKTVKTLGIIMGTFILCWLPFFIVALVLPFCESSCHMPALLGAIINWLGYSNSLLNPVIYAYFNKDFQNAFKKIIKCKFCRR
Method in brief: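 Rat hippocampus membranes from male Sprague-Dawley rats, homogenized in 50 mM Tris pH 7.7, preincubated 10 min at 37 °C. Final incubation buffer was 50 mM Tris, 4 mM CaCl2, 10 μM pargyline, 0.1% ascorbic acid, pH 7.4. [3H]-8-OH-DPAT at 0.3 nM final, 30 min at 25 °C, then filtration. Nonspecific binding was defined with 10 μM serotonin.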

Mus musculus [6] = test: In vivo the ability to antagonize the apomorphine induced climbing response in mice; type: functional; method in brief: as §2
Mus musculus [7] = test: Tested in vivo for their ability to induction of catalepsy in mice after peroral administration; type: functional; details: po; method in brief: as §1
Mus musculus [8] = test: Tested in vivo for their ability to antagonize the apomorphine induced stereotypy response in mice after peroral administration; type: functional; details: po; method in brief: as §2

| SMILES | ED50 (Mus musculus [1]) [mg/kg] | ED50 (Mus musculus [2]) [mg/kg] | IC50 [3] [nM] | ED50 (Mus musculus [4]) [mg/kg] | IC50 [5] [nM] | ED50 (Mus musculus [6]; Mus musculus, read-out: ED50) [mg/kg] | ED50 (Mus musculus [7]) [mg/kg] | ED50 (Mus musculus [8]) [mg/kg] | ED50 (Mus musculus [6]) [mg/kg] |
| --- | --- | --- | --- | --- | --- | --- | --- | --- | --- |
| O=C(CCCN1CCC(O)(c2ccc(Cl)cc2)CC1)c1ccc(F)cc1 [HALOPERIDOL] | 3 | 0.9 |  |  |  |  |  |  |  |
| O=c1c2ccccc2sn1CCCCN1CCN(c2nsc3ccccc23)CC1 |  |  | 140 | > 25 | 120 |  |  |  |  |
| O=C1Cc2ccccc2C(=O)N1CCCCN1CCN(c2nsc3ccccc23)CC1 | 133 | 40.3 | 4.7 |  | 1.8 | 12.2 |  |  |  |
| O=C1c2ccccc2CCCN1CCCCN1CCN(c2nsc3ccccc23)CC1 |  |  | 4.2 |  | 4.1 | > 25 |  |  |  |
| CCOC(=O)n1c2ccccc2c(=O)n1CCCCN1CCN(c2nsc3ccccc23)CC1 |  |  | 7.9 |  | 33 | > 25 |  |  |  |
| O=c1c2ccccc2[nH]n1CCCCN1CCN(c2nsc3ccccc23)CC1 |  |  | 150 | > 25 | 350 |  |  |  |  |
| O=C1c2ccccc2CCN1CCCCN1CCN(c2nsc3ccccc23)CC1 |  |  | 1.9 |  | 0.64 | 16.4 |  |  |  |
| Cc1nn(CCCCN2CCN(c3nsc4ccccc34)CC2)c(=O)c2ccccc12 |  |  | 0.84 | 30.4 | 3.4 |  |  |  |  |
| O=C1c2ccccc2C(=O)N1CCCCN1CCN(c2nsc3ccccc23)CC1 |  |  | 7.6 |  | 0.19 | 6.2 |  |  |  |
| O=c1c2ccccc2ncn1CCCCN1CCN(c2nsc3ccccc23)CC1 |  |  | 2.3 | 6.2 | 0.59 |  |  |  |  |
| O=c1c2ccccc2cnn1CCCCN1CCN(c2nsc3ccccc23)CC1 |  |  | 1.8 | 9.5 | 10 |  | 70.4 | 29.8 |  |
| O=C1c2ccccc2CN1CCCCN1CCN(c2nsc3ccccc23)CC1 | > 360 | 24.7 | 5.1 |  | 7 | 6.3 |  |  |  |
| O=C1C2CCCCC2C=NN1CCCCN1CCN(c2nsc3ccccc23)CC1 (stereo in doubt; 53) |  |  | 0.38 |  | 0.021 | 25 |  |  |  |
| O=c1[nH]n(CCCCN2CCN(c3nsc4ccccc34)CC2)c(=O)c2ccccc12 |  |  | 76 | > 25 | 2.6 |  |  |  |  |
| O=c1c2ccccc2nnn1CCCCN1CCN(c2nsc3ccccc23)CC1 |  |  | 2.9 | 19.1 | 1.7 |  | 252 | 57.8 |  |
| O=C1C2CCCCC2C=NN1CCCCN1CCN(c2nsc3ccccc23)CC1 (stereo in doubt; 52) |  |  | 0.76 |  | 0.82 |  |  |  | 16.2 |
| O=C1c2ccccc2S(=O)(=O)N1CCCCN1CCN(c2nsc3ccccc23)CC1 |  |  | 1.1 | 48.7 | 0.4 |  |  |  |  |

From ChEMBL document CHEMBL1127609, “Cyclic benzamides as mixed dopamine D2/serotonin 5-HT2 receptor antagonists: potential atypical antipsychotic agents” (J Med Chem, 1994)
